# Experimental data published in ChEMBL document CHEMBL4270643, “Structure-based drug design: Synthesis and biological evaluation of quinazolin-4-amine derivatives as selective Aurora A kinase inhibitors” (Eur J Med Chem, 2018).
# Active and inactive are the calls of the source. No cut-off for these calls is given here.
# How the values were obtained:
# MDA-MB-231 [1] = experiment: Antiproliferative activity against human MDA-MB-231 cells after 48 hrs by CCK8 assay; type: functional, cell-based; settings: MDA-MB-231, 48 h
# Mus musculus [2] = experiment: Toxicity in BALB/c athymic nude mouse xenografted with human MDA-MB-231 cells assessed as effect on HGB level at 30 mg/kg, ig administered every 2 days for 18 days measured post last dose; type: organism-based; settings: in vivo, po
# How it was run: (§1)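 After the 18-day intragastric course (every 2 days), blood cell counts taken from untreated, vehicle and dosed mice; groups compared by unpaired two-tailed t-test; mean ±SD, n=4.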
# Aurora kinase B [3] = biological target: T1, Aurora kinase B (Homo sapiens, UniProt Q96GD4); experiment: Inhibition of Aurora B (unknown origin) using FAM-labelled peptide as substrate pretreated for 10 mins followed by substrate addition and measured after 60 mins by fluorescence assay
# T1 sequence (Q96GD4 whole entry): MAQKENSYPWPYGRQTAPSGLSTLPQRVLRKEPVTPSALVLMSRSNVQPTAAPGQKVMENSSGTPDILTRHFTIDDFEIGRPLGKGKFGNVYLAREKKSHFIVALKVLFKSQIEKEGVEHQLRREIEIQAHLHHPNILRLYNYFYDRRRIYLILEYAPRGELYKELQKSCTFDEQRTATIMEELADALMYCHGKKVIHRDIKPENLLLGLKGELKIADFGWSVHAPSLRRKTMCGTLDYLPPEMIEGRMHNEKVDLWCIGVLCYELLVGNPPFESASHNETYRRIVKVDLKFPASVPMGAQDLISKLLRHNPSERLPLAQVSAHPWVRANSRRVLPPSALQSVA
# How it was run: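 Kinase IC50 values are the mean of at least two independent experiments; selectivity is the Aurora A/B ratio of these IC50s.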
# Mus musculus [4] = experiment: Toxicity in BALB/c athymic nude mouse xenografted with human MDA-MB-231 cells assessed as body weight loss at 30 mg/kg, ig administered every 2 days for 18 days measured during compound dosing; type: organism-based; settings: in vivo, po
# How it was run: (§2)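 Xenograft-bearing nude mice dosed intragastrically every 2 days for 18 days; body weight tracked throughout. After treatment ended, liver, lung, kidney and spleen weighed in untreated, vehicle and dosed groups; unpaired two-tailed t-test; mean ±SD, n=4.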
# MDA-MB-231 [5] = experiment: Antitumor activity against human MDA-MB-231 cells xenografted in BALB/c athymic nude mouse assessed as tumor weight at 30 mg/kg, ig administered every 2 days for 18 days (reference value: 1.7 +/- 0.84 g); type: functional
# How it was run: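 Nude mice with established MDA-MB-231 xenografts dosed intragastrically every 2 days for 18 days; vehicle control group; n=4 per group. Tumor volume estimated over time and compared by two-way repeated-measures ANOVA; dissected tumors weighed at end. Data as mean ±SD.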
# Mus musculus [6] = experiment: Toxicity in BALB/c athymic nude mouse xenografted with human MDA-MB-231 cells assessed as effect on RBC level at 30 mg/kg, ig administered every 2 days for 18 days measured post last dose; type: organism-based; settings: in vivo, po; how it was run: as §1
# MDA-MB-231 [7] = experiment: Induction of morphological changes in human MDA-MB-231 cells assessed as monopolar/multipolar spindle formation at 1 uM by DAPI staining based microscopic analysis; type: functional, cell-based
# How it was run: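 MDA-MB-231 cells incubated 24 h with 1 µM compound or 0.1% DMSO; immunofluorescence imaging of centrosomes, spindles and nuclei at ×1000 to score spindle polarity and chromosome alignment at the metaphase plate.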
# Mus musculus [8] = experiment: Toxicity in BALB/c athymic nude mouse xenografted with human MDA-MB-231 cells assessed as effect on RDW-CV level at 30 mg/kg, ig administered every 2 days for 18 days measured post last dose; type: organism-based; settings: in vivo, po; how it was run: as §1
# DU-145 = experiment: Antiproliferative activity against human DU145 cells after 48 hrs by CCK8 assay; type: functional, cell-based; settings: DU-145, 48 h
# Mus musculus [9] = experiment: Toxicity in BALB/c athymic nude mouse xenografted with human MDA-MB-231 cells assessed as effect on MCHC level at 30 mg/kg, ig administered every 2 days for 18 days measured post last dose; type: organism-based; settings: in vivo, po; how it was run: as §1
# Mus musculus [10] = experiment: Toxicity in BALB/c athymic nude mouse xenografted with human MDA-MB-231 cells assessed as effect on lung weight at 30 mg/kg, ig administered every 2 days for 18 days measured post last dose; type: organism-based; settings: in vivo, po; how it was run: as §2
# Aurora kinase B [11] = biological target: T1, Aurora kinase B; experiment: Inhibition of Aurora B in human 293T cells assessed as reduction in histone H3 phosphorylation at Ser10 residue at 1 to 2 uM after 24 hrs by Western blot analysis; type: cell-based
# How it was run: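 293T cells treated 24 h with increasing doses or 0.1% DMSO control; lysates probed by Western blot for p-Aurora A (Thr288) and p-histone H3 (Ser10), with GAPDH as loading control.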
# MDA-MB-231 [12] = experiment: Cell cycle arrest in human MDA-MB-231 cells assessed as accumulation of cells with 4N/8N DNA content after 24 hrs by propidium iodide staining based flow cytometry; type: functional
# How it was run: (§3)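 MDA-MB-231 cells exposed to test compound at indicated doses, MLN8237, or 0.1% DMSO control for 24 h; cell-cycle distribution, including G2/M and 4N/8N populations, read by flow cytometry.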
# Mus musculus [13] = experiment: Toxicity in BALB/c athymic nude mouse xenografted with human MDA-MB-231 cells assessed as effect on kidney weight at 30 mg/kg, ig administered every 2 days for 18 days measured post last dose; type: organism-based; settings: in vivo, po; how it was run: as §2
# MOLT-4 = experiment: Antiproliferative activity against human MOLT4 cells after 48 hrs by CCK8 assay; type: functional, cell-based; settings: Homo sapiens, MOLT-4, 48 h; read-out: IC50
# [14] = biological target: Voltage-gated inwardly rectifying potassium channel KCNH2 (Homo sapiens, UniProt Q12809); experiment: Inhibition of human ERG expressed in CHO cells at -80 mV holding potential by whole-cell patch clamp method; type: cell-based
# Chain of Voltage-gated inwardly rectifying potassium channel KCNH2 (Q12809 whole entry): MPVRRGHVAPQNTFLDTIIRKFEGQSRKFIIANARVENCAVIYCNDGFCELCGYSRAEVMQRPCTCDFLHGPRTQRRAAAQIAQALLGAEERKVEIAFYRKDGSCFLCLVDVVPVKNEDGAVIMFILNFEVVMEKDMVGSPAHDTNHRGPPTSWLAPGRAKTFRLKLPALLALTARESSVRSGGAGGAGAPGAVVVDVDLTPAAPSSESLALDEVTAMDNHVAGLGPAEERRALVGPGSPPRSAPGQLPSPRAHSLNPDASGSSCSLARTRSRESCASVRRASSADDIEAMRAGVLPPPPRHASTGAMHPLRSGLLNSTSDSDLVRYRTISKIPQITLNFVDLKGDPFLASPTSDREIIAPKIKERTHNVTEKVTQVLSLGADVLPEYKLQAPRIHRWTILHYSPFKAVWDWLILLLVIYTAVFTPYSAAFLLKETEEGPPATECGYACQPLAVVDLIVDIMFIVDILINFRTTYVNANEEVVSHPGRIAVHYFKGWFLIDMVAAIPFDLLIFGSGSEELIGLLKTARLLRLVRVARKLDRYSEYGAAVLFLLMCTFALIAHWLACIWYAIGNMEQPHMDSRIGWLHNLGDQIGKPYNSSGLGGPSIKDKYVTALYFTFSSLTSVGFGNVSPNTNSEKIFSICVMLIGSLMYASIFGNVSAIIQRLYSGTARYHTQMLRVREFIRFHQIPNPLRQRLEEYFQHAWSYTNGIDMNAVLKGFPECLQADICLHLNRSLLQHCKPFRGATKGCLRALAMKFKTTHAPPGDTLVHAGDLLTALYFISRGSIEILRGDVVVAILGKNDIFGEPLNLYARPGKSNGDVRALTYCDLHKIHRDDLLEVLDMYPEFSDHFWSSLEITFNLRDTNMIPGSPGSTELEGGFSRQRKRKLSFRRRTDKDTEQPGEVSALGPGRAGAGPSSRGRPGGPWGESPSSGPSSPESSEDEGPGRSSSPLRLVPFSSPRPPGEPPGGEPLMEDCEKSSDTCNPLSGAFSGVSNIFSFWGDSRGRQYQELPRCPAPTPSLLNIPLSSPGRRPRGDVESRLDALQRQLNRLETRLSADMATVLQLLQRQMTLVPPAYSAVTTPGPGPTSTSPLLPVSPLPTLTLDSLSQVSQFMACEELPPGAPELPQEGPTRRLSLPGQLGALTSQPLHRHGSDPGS
# MDA-MB-231 [15] = experiment: Cell cycle arrest in human MDA-MB-231 cells assessed as accumulation at G2/M phase after 24 hrs by propidium iodide staining based flow cytometry; type: functional; how it was run: as §3
# Mus musculus [16] = experiment: Toxicity in BALB/c athymic nude mouse xenografted with human MDA-MB-231 cells assessed as effect on RDW-SD level at 30 mg/kg, ig administered every 2 days for 18 days measured post last dose; type: organism-based; settings: in vivo, po; how it was run: as §1
# Mus musculus [17] = experiment: Toxicity in BALB/c athymic nude mouse xenografted with human MDA-MB-231 cells assessed as effect on liver weight at 30 mg/kg, ig administered every 2 days for 18 days measured post last dose; type: organism-based; settings: in vivo, po; how it was run: as §2
# Mus musculus [18] = experiment: Toxicity in BALB/c athymic nude mouse xenografted with human MDA-MB-231 cells assessed as effect on MCH level at 30 mg/kg, ig administered every 2 days for 18 days measured post last dose; type: organism-based; settings: in vivo, po; how it was run: as §1
# Mus musculus [19] = experiment: Toxicity in BALB/c athymic nude mouse xenografted with human MDA-MB-231 cells assessed as effect on MCV level at 30 mg/kg, ig administered every 2 days for 18 days measured post last dose; type: organism-based; settings: in vivo, po; how it was run: as §1
# MDA-MB-231 [20] = experiment: Induction of apoptosis in human MDA-MB-231 cells assessed as annexin-V positive cells at 5 uM after 48 hrs by Annexin-V-FITC/propidium iodide staining based flow cytometry (reference value: 15.46 +/- 1.18%); type: functional
# MDA-MB-231 [21] = experiment: Induction of apoptosis in human MDA-MB-231 cells assessed as annexin-V positive cells at 2 uM after 48 hrs by Annexin-V-FITC/propidium iodide staining based flow cytometry (reference value: 15.46 +/- 1.18%); type: functional
# HeLa = experiment: Antiproliferative activity against human HeLa cells after 48 hrs by CCK8 assay; type: functional, cell-based; settings: Homo sapiens, HeLa, 48 h; read-out: IC50
# Homo sapiens = species on record: Homo sapiens; experiment: Selectivity ratio of IC50 for Aurora B (unknown origin) to IC50 for Aurora A (unknown origin)
# Mus musculus [22] = experiment: Toxicity in BALB/c athymic nude mouse xenografted with human MDA-MB-231 cells assessed as effect on WBC level at 30 mg/kg, ig administered every 2 days for 18 days measured post last dose; type: organism-based; settings: in vivo, po; how it was run: as §1
compound,measurement,setting,value
CCOC(=O)C1CCN(c2ccc3c(Nc4cc(C)[nH]n4)nc(-c4ccccc4)nc3c2)CC1,IC50,MDA-MB-231 [1],1190 nM
same,Activity,Mus musculus [2],Non-Toxic
same,IC50,Aurora kinase B [3],2520 nM
same,Activity,Mus musculus [4],Non-Toxic
same,Activity,MDA-MB-231 [5],0.85 g
same,Activity,Mus musculus [6],Non-Toxic
same,Activity,MDA-MB-231 [7],Active
same,Activity,Mus musculus [8],Non-Toxic
same,IC50,DU-145,2050 nM
same,Activity,Mus musculus [9],Non-Toxic
same,Activity,Mus musculus [10],Non-Toxic
same,inhibition (INH),Aurora kinase B [11],Not Active
same,Activity,MDA-MB-231 [12],Dose-dependent effect
same,Activity,Mus musculus [13],Non-Toxic
same,IC50,MOLT-4,821 nM
same,IC50,[14],> 10000 nM
same,Activity,MDA-MB-231 [15],Dose-dependent effect
same,Activity,Mus musculus [16],Non-Toxic
same,Activity,Mus musculus [17],Non-Toxic
same,Activity,Mus musculus [18],Non-Toxic
same,Activity,Mus musculus [19],Non-Toxic
same,Activity,MDA-MB-231 [20],47.1%
same,Activity,MDA-MB-231 [21],42.33%
same,IC50,HeLa,450 nM
same,Ratio IC50,Homo sapiens,66
same,Activity,Mus musculus [22],Non-Toxic
